Results published in ChEMBL document CHEMBL2150909, “Imidazo[1,2-a]pyridines: orally active positive allosteric modulators of the metabotropic glutamate 2 receptor” (J Med Chem, 2012).
Active and inactive are the calls of the source. No cut-off for these calls is given here.

Tests used:
Rattus norvegicus [1] = assay: Effect on sleep-wake cycle in Sprague-Dawley rat EEG model assessed as change in transition from sleep states toward waking at 10 mg/kg, po measured up to 20 hrs relative to control; type: functional, organism-based; parameters: dose 10 mg/kg
Method in brief: (§1)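 Male Sprague-Dawley rats (250–300 g) implanted with EEG/EMG/EOG electrodes, 12 h light/dark cycle, n = 8 per group. Baseline 20 h recording after oral saline, then 20 h after oral 10 mg/kg or vehicle (20% CD + 2H2T). 2 s epochs scored into AW, PW, preREM, REM, lSWS, dSWS and averaged per 30 min. Latencies and transitions analysed; Wilcoxon−Mann−Whitney test vs vehicle.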

Rattus norvegicus [2] = assay: Effect on sleep-wake cycle in Sprague-Dawley rat EEG model assessed as effect on different vigilance states at 10 mg/kg, po measured up to 20 hrs relative to control; type: functional, organism-based; parameters: dose 10 mg/kg; method in brief: as §1
[3] = target: T1, Metabotropic glutamate receptor 7 (Homo sapiens, UniProt Q14831); assay: Agonist activity at human mGlu 7 expressed in HEK293 cells at 10 uM by Ca+2 assay; type: functional, cell-based
Method in brief: (§2)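 Ca2+ assays on human mGlu1, mGlu3, mGlu5, mGlu7 or mGlu8 receptors, each expressed in HEK293 cells; compound tested at 10 μM for agonist and antagonist activity.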

[4] = Plasma concentration in Sprague-Dawley rat at 10 mg/kg, po after 2 hrs; type: ADME, organism-based; parameters: dose 10 mg/kg, route oral
Rattus norvegicus [5] = assay: Effect on sleep-wake cycle in Sprague-Dawley rat EEG model assessed as change in sleep variables at 10 mg/kg, po measured up to 20 hrs relative to control; type: functional, organism-based; parameters: dose 10 mg/kg; method in brief: as §1
[6] = Ratio of drug level in brain to plasma of Sprague-Dawley rat at 10 mg/kg, po after 1 hr; type: ADME, organism-based; parameters: dose 10 mg/kg, route oral; details: read-out: BPR
Method in brief: (§3)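 Oral dosing of Sprague−Dawley rats at 10 mg/kg, compound in 20% HP-β-CD at pH 4. Brain (ng/g) and plasma (ng/mL) concentrations sampled at the indicated time; brain-to-plasma ratio calculated. Geometric mean of at least two runs ± SEM.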

[7] = target: Metabotropic glutamate receptor 6 (Rattus norvegicus) (UniProt P35349); assay: Agonist activity at rat mGlu 6 expressed in CHO cells assessed as [35S]GTPgammaS binding by liquid scintillation counting; type: functional, cell-based
Metabotropic glutamate receptor 6 (Rattus norvegicus), sequence (P35349 whole entry): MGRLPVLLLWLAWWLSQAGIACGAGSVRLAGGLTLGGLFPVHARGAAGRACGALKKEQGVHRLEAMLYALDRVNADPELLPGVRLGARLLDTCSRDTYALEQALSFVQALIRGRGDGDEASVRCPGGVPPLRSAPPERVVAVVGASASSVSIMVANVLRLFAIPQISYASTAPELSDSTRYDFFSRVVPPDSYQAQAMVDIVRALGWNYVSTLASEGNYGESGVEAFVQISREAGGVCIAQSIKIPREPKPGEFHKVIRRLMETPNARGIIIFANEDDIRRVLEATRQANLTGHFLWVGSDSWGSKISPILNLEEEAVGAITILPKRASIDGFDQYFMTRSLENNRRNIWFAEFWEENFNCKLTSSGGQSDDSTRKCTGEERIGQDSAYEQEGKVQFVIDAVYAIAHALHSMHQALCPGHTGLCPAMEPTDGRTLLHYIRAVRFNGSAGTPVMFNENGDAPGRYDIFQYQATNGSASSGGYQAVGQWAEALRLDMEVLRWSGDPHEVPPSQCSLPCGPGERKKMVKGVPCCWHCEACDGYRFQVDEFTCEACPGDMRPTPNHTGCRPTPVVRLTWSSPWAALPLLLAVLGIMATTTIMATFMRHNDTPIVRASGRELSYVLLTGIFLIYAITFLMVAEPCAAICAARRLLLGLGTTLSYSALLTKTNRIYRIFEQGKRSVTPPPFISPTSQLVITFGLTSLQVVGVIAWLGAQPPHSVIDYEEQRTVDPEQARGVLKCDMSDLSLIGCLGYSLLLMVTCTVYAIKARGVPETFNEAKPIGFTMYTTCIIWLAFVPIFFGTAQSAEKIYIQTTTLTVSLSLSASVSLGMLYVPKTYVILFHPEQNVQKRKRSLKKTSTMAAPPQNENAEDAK
Method in brief: (§4)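 [35S]GTPγS functional assays on human mGlu4 or rat mGlu6 receptors expressed in L929 or CHO cells; agonist and antagonist modes tested at 10 μM.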

Rattus norvegicus [8] = assay: Effect on sleep-wake cycle in Sprague-Dawley rat EEG model assessed as change in deep sleep at 10 mg/kg, po measured up to 20 hrs relative to control; type: functional, organism-based; parameters: dose 10 mg/kg; method in brief: as §1
Rattus norvegicus [9] = assay: Effect on sleep-wake cycle in Sprague-Dawley rat EEG model assessed as change in passive wake at 10 mg/kg, po measured up to 20 hrs relative to control; type: functional, organism-based; parameters: dose 10 mg/kg; method in brief: as §1
Rattus norvegicus [10] = assay: Effect on sleep-wake cycle in Sprague-Dawley rat EEG model assessed as change in active wake at 10 mg/kg, po measured up to 20 hrs relative to control; type: functional, organism-based; parameters: dose 10 mg/kg; method in brief: as §1
[11] = Plasma concentration in Sprague-Dawley rat at 10 mg/kg, po after 1 hr; type: ADME, organism-based; parameters: dose 10 mg/kg, route oral
[12] = target: Metabotropic glutamate receptor 2 (Homo sapiens, UniProt Q14416); assay: Agonist activity at human mGlu 2 expressed in CHO cells by PAM assay relative to glutamate; type: functional, cell-based
Method in brief: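 The assay measured [35S]GTPγS binding to membranes from CHO cells expressing human mGluR2. Cells were butyrate-stimulated (5 mM, 24 h) before membranes were prepared. Membranes were preincubated for 30 min at 30 °C in HEPES pH 7.4 buffer (NaCl, MgCl2, 50 μM GDP) with compound (0.3 nM–50 μM, 11 concentrations) plus EC25 glutamate. [35S]GTPγS (0.1 nM final) was then added for 30 min at 30 °C. Bound label was collected by filtration and counted. Runs were done at least in triplicate with duplicate points, and a four-parameter logistic fit gave the values.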

Rattus norvegicus [13] = assay: Effect on sleep-wake cycle in Sprague-Dawley rat EEG model assessed as change in light sleep at 10 mg/kg, po measured up to 20 hrs relative to control; type: functional, organism-based; parameters: dose 10 mg/kg; method in brief: as §1
[14] = target: Metabotropic glutamate receptor 8 (Homo sapiens) (UniProt O00222); assay: Antagonist activity at human mGlu 8 expressed in HEK293 cells at 10 uM by Ca+2 assay; type: functional, cell-based; method in brief: as §2
Metabotropic glutamate receptor 8 (Homo sapiens), sequence (O00222 whole entry): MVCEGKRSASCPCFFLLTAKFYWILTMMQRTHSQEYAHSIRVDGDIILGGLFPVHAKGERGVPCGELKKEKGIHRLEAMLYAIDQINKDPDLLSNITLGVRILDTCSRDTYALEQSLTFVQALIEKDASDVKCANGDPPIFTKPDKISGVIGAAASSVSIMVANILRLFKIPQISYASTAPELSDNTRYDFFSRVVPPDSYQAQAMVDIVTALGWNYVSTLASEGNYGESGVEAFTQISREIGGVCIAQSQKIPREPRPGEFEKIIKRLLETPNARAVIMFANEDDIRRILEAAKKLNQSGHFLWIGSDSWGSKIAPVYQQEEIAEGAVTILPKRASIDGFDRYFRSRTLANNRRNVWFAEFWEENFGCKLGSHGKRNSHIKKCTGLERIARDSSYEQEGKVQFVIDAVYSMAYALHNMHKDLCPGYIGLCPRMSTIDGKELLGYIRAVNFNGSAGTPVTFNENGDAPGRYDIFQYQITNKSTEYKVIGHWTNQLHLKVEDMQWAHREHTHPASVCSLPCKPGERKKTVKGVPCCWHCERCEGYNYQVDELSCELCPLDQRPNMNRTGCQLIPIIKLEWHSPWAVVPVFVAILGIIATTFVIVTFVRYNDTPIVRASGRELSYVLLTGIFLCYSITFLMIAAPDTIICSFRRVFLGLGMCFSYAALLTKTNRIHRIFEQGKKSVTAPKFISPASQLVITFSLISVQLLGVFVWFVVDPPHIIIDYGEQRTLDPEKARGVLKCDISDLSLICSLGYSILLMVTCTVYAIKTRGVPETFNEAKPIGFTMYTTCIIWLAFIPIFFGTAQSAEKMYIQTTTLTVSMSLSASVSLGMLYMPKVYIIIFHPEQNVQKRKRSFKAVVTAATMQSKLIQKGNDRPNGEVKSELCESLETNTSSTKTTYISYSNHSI

[15] = Metabolic stability of human liver microsomes assessed as compound metabolized at 5 uM after 15 mins; type: ADME, Microsome; details: read-out: Drug metabolism
Method in brief: (§5)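 Test compound at 5 μM incubated 15 min with rat or human liver microsomes; read-out is percent of compound metabolized.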

[16] = target: Metabotropic glutamate receptor 4 (Homo sapiens) (UniProt Q14833); assay: Agonist activity at human mGlu 4 expressed in L929 cells assessed as [35S]GTPgammaS binding by liquid scintillation counting; type: functional, cell-based; method in brief: as §4
Metabotropic glutamate receptor 4 (Homo sapiens), sequence (Q14833 whole entry): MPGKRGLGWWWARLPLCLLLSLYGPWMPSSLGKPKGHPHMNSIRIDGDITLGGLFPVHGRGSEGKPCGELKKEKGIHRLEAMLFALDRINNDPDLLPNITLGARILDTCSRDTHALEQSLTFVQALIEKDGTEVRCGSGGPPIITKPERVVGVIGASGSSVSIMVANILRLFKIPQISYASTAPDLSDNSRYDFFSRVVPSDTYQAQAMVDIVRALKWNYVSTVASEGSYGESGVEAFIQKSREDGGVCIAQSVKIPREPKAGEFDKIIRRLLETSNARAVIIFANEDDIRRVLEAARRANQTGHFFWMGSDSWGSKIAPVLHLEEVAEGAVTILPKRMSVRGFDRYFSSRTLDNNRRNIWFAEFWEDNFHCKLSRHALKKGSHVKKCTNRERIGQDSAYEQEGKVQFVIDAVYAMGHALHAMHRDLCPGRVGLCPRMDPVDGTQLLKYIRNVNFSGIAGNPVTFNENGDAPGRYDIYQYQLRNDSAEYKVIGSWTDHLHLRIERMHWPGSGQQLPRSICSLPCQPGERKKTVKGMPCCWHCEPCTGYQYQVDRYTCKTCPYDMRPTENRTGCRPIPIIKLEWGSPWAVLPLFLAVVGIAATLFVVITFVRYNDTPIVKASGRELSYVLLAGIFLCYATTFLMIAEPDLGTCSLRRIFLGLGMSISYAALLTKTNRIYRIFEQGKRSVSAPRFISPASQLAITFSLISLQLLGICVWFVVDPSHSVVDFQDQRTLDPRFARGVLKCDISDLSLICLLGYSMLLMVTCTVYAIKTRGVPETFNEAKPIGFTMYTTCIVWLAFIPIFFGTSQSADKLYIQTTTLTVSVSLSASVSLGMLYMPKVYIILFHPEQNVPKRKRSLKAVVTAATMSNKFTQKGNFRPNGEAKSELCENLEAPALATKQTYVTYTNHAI

[17] = target: Metabotropic glutamate receptor 4 (Homo sapiens) (UniProt Q14833); assay: Antagonist activity at human mGlu 4 expressed in L929 cells assessed inhibition of [35S]GTPgammaS binding by liquid scintillation counting; type: functional, cell-based; method in brief: as §4
[18] = target: Metabotropic glutamate receptor 6 (Rattus norvegicus) (UniProt P35349); assay: Antagonist activity at rat mGlu 6 expressed in CHO cells assessed as inhibition of [35S]GTPgammaS binding by liquid scintillation counting; type: functional, cell-based; method in brief: as §4
[19] = Cmax in Sprague-Dawley rat at 10 mg/kg, po; type: ADME, organism-based; parameters: dose 10 mg/kg, route oral; details: in vivo
Method in brief: (§6)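 Male Sprague-Dawley rats given 10 mg/kg orally and/or 1.25 mg/kg intravenously; compound formulated in 20% HP-β-CD at pH 4. Cmax, tmax, AUC0−inf, t1/2, clearance and oral bioavailability F derived from plasma levels; geometric mean of at least two runs ± SEM.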

[20] = Drug uptake in Sprague-Dawley rat brain at 10 mg/kg, po after 2 hrs; type: ADME, organism-based; parameters: dose 10 mg/kg, route oral; details: read-out: Drug uptake
[21] = Ratio of drug level in brain to plasma of Sprague-Dawley rat at 10 mg/kg, po after 2 hrs; type: ADME, organism-based; parameters: dose 10 mg/kg, route oral; details: read-out: BPR; method in brief: as §3
[22] = target: Metabotropic glutamate receptor 5 (Homo sapiens) (UniProt P41594); assay: Agonist activity at human mGlu 5 expressed in HEK293 cells at 10 uM by Ca+2 assay; type: functional, cell-based; method in brief: as §2
Metabotropic glutamate receptor 5 (Homo sapiens), sequence (P41594 21-1212 limits assumed): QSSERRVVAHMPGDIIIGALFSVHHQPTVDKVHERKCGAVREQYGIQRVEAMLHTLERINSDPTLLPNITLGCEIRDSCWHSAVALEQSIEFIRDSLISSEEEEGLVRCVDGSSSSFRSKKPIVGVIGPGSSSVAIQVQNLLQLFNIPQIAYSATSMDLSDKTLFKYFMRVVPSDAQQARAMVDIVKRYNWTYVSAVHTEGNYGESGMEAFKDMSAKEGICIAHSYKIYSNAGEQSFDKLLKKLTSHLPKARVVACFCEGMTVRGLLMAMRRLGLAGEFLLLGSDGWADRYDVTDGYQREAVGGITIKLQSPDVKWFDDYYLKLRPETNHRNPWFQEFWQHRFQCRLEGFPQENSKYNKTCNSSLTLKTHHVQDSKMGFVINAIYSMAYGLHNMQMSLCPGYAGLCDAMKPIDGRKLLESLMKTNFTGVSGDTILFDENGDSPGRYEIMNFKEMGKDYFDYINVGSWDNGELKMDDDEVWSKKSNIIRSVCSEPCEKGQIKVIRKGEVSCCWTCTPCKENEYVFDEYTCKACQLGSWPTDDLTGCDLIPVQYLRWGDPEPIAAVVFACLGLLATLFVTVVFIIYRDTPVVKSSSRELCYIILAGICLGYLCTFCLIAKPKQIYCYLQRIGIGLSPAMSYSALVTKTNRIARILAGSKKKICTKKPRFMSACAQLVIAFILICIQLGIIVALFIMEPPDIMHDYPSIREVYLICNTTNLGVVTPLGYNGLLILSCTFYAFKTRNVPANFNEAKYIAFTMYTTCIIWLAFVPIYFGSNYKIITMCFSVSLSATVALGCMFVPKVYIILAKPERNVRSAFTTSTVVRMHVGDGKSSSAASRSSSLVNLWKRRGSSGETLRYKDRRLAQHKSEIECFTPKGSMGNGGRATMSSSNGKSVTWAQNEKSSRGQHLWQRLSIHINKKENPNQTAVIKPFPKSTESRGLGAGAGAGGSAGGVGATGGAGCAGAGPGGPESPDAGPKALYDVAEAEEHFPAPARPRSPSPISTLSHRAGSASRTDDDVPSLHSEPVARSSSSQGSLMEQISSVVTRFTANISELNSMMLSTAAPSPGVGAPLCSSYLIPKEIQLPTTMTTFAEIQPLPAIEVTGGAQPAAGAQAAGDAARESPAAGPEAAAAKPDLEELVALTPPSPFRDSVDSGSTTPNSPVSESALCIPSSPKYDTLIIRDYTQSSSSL

[23] = Tmax in Sprague-Dawley rat at 10 mg/kg, po; type: ADME, organism-based; parameters: dose 10 mg/kg, route oral; details: in vivo
Method in brief: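 Rat pharmacokinetics in Sprague−Dawley rats: oral 10 mg/kg and intravenous 1.25 mg/kg, formulated in 20% HP-β-CD at pH 4. Plasma profiles used for Cmax, tmax, AUC0−inf and t1/2. Reported as geometric means of at least two runs ± SEM.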

[24] = Half life in Sprague-Dawley rat at 10 mg/kg, po; type: ADME, organism-based; parameters: dose 10 mg/kg, route oral; details: in vivo; method in brief: as §6
[25] = Metabolic stability of Sprague-Dawley rat liver microsomes assessed as compound metabolized at 5 uM after 15 mins; type: ADME, Microsome; details: read-out: Drug metabolism; method in brief: as §5
[26] = target: Metabotropic glutamate receptor 5 (Homo sapiens) (UniProt P41594); assay: Antagonist activity at human mGlu 5 expressed in HEK293 cells at 10 uM by Ca+2 assay; type: functional, cell-based; method in brief: as §2
[27] = Ratio of drug level in brain to plasma of Sprague-Dawley rat at 10 mg/kg, po after 4 hrs; type: ADME, organism-based; parameters: dose 10 mg/kg, route oral; details: brain and plasma, read-out: BPR; method in brief: as §3
[28] = AUC (0 to infinity) in Sprague-Dawley rat at 10 mg/kg, po; type: ADME, organism-based; parameters: time infinity, dose 10 mg/kg, route oral; details: plasma; method in brief: as §6
[29] = target: Metabotropic glutamate receptor 3 (Homo sapiens) (UniProt Q14832); assay: Agonist activity at human mGlu 3 expressed in HEK293 cells at 10 uM by Ca+2 assay; type: functional, cell-based; method in brief: as §2
Metabotropic glutamate receptor 3 (Homo sapiens), sequence (Q14832 23-879 limits assumed): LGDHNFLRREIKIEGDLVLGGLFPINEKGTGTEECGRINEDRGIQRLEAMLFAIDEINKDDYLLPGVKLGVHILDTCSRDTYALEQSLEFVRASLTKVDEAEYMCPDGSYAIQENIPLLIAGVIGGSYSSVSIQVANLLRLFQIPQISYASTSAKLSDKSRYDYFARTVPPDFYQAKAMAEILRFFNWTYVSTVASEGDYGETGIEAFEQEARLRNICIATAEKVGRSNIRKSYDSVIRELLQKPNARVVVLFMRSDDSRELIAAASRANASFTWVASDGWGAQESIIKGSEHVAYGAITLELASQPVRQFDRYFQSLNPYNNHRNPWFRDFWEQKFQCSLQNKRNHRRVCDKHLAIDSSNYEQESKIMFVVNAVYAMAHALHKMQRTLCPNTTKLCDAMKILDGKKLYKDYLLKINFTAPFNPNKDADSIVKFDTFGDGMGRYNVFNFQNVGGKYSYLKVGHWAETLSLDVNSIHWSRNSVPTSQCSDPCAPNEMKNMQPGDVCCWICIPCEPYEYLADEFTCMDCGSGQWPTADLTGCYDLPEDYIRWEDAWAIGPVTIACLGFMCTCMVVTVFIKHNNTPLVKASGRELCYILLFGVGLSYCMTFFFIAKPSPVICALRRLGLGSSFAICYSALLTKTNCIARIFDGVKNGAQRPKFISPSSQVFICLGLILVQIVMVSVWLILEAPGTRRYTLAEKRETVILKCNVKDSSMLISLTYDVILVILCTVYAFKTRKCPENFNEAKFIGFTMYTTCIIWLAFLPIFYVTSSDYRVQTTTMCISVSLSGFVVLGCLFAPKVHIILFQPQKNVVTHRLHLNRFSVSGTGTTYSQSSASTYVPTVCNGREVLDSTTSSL

[30] = Drug uptake in Sprague-Dawley rat brain at 10 mg/kg, po after 1 hr; type: ADME, organism-based; parameters: dose 10 mg/kg, route oral; details: read-out: Drug uptake
Rattus norvegicus [31] = assay: Effect on sleep-wake cycle in Sprague-Dawley rat EEG model assessed as suppression of REM sleep at 10 mg/kg, po measured up to 2 hrs relative to control; type: functional; method in brief: as §1
[32] = target: T1, Metabotropic glutamate receptor 7; assay: Antagonist activity at human mGlu 7 expressed in HEK293 cells at 10 uM by Ca+2 assay; type: functional, cell-based; method in brief: as §2
[33] = Plasma concentration in Sprague-Dawley rat at 10 mg/kg, po after 4 hrs; type: ADME, organism-based; parameters: dose 10 mg/kg, route oral; method in brief: as §3
[34] = target: Metabotropic glutamate receptor 1 (Homo sapiens) (UniProt Q13255); assay: Agonist activity at human mGlu 1 expressed in HEK293 cells at 10 uM by Ca+2 assay; type: functional, cell-based; method in brief: as §2
Rattus norvegicus [35] = assay: Effect on sleep-wake cycle in Sprague-Dawley rat EEG model assessed as change in intermediate state at 10 mg/kg, po measured up to 20 hrs relative to control; type: functional, organism-based; parameters: dose 10 mg/kg; method in brief: as §1
[36] = target: Metabotropic glutamate receptor 3 (Homo sapiens) (UniProt Q14832); assay: Antagonist activity at human mGlu 3 expressed in HEK293 cells at 10 uM by Ca+2 assay; type: functional, cell-based; method in brief: as §2
[37] = target: Metabotropic glutamate receptor 1 (Homo sapiens) (UniProt Q13255); assay: Antagonist activity at human mGlu 1 expressed in HEK293 cells at 10 uM by Ca+2 assay; type: functional, cell-based; method in brief: as §2
[38] = target: Metabotropic glutamate receptor 8 (Homo sapiens) (UniProt O00222); assay: Agonist activity at human mGlu 8 expressed in HEK293 cells at 10 uM by Ca+2 assay; type: functional, cell-based; method in brief: as §2
[39] = Drug uptake in Sprague-Dawley rat brain at 10 mg/kg, po after 4 hrs; type: ADME, organism-based; parameters: dose 10 mg/kg, route oral; details: read-out: Drug uptake
Rattus norvegicus [40] = assay: Effect on sleep-wake cycle in Sprague-Dawley rat EEG model assessed as increase in REM sleep onset latency at 10 mg/kg, po measured up to 2 hrs relative to control; type: functional, organism-based; parameters: dose 10 mg/kg; method in brief: as §1

- Activity [3]: inactive
- concentration at 2 h [4]: 364 ng/mL
- Kp at 1 h [6]: 1.3
- Activity [7]: inactive
- concentration at 1 h [11]: 414 ng/mL
- Emax [12]: 217%
- Activity [14]: inactive
- metabolised at 0.25 h, 5 µM [15]: 10%
- Activity [16]: inactive
- Activity [17]: inactive
- Activity [18]: inactive
- Cmax [19]: 534 ng/mL
- concentration at 2 h [20]: 441 ng/g
- Kp at 2 h [21]: 1.2
- Activity [22]: inactive
- Tmax [23]: 0.8 h
- half-life [24]: 2 h
- metabolised at 0.25 h, 5 µM [25]: 21%
- Activity [26]: inactive
- Kp at 4 h [27]: 0.8
- AUC(0-inf) [28]: 1980 ng·h/mL
- Activity [29]: inactive
- concentration at 1 h [30]: 538 ng/g
- Activity [32]: inactive
- concentration at 4 h [33]: 168 ng/mL
- Activity [34]: inactive
- Activity [36]: inactive
- Activity [37]: inactive
- Activity [38]: inactive
- concentration at 4 h [39]: 126 ng/g
SMILES: FC(F)(F)Cc1cnc2c(Cl)c(-c3cc(Cl)c4[nH]ccc4c3)ccn12
- Activity (Rattus norvegicus [1]): inactive
- Activity (Rattus norvegicus [2]): inactive
- Activity (Rattus norvegicus [5]): inactive
- Activity (Rattus norvegicus [8]): inactive
- Activity (Rattus norvegicus [9]): inactive
- Activity (Rattus norvegicus [10]): inactive
- Activity (Rattus norvegicus [13]): inactive
- Activity (Rattus norvegicus [31]): 57%
- Activity (Rattus norvegicus [35]): inactive
- Activity (Rattus norvegicus [40]): Active
